The results in this text go back to ChEMBL document CHEMBL4007417, “Target Elucidation by Cocrystal Structures of NADH-Ubiquinone Oxidoreductase of Plasmodium falciparum (PfNDH2) with Small Molecule To Eliminate Drug-Resistant Malaria” (J Med Chem, 2017).

Each structure is given as a SMILES string. Active and inactive are the calls of the source. The calls are words filed in the database; no cut-off is given here.

Experiment [1] has as its system Plasmodium yoelii. Put plainly: Antimalarial activity against Plasmodium yoelii YM infected in BALB/c mouse assessed as parasite growth inhibition at 5 mg/kg, sc administered QD for 4 days starting at 2 hrs post infection by Giemsa-staining based microscopic analysis. The conditions noted are these: read-out: GI. The experiment is classed as functional. Summed up: (§1)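 P. yoelii-infected mice, n=3 per group. Subcutaneous injection once daily for 4 days starting at 2 h post infection. Growth inhibition determined at 24 h post treatment by blood-smear microscopy. Cure time taken as the minimum period to cure all mice in the group.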

Experiment [2] has as its system Plasmodium yoelii. Briefly: Antimalarial activity against Plasmodium yoelii YM infected in BALB/c mouse assessed as time duration for parasite cure at 5 mg/kg, sc administered QD for 4 days starting at 2 hrs post infection by Giemsa-staining based microscopic analysis. It is filed as functional. Summed up:
as §1

The test system of experiment [3] is Plasmodium yoelii. Briefly: Antimalarial activity against Plasmodium yoelii YM infected in BALB/c mouse assessed as mouse survival at 5 mg/kg, sc administered QD for 4 days starting at 2 hrs post infection by Giemsa-staining based microscopic analysis. The experiment is classed as functional. The essentials: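 Mice inoculated with 1×106 P. yoelii parasites, then dosed subcutaneously once daily for 4 days starting 2 h post infection. Parasitemia followed by microscopy of blood smears. Survival scored at 40 days post infection in groups of n=3 mice. DMSO-only controls.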

Experiment [4] has as its system Plasmodium yoelii. Put plainly: Antimalarial activity against Plasmodium yoelii YM infected in BALB/c mouse assessed as parasite growth inhibition at 10 mg/kg, sc administered QD for 4 days starting at 96 hrs post infection by Giemsa-staining based microscopic analysis. The experiment is classed as functional. The conditions noted are these: read-out: GI. Summed up: (§2)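 P. yoelii-infected mice, n=3 per group. Subcutaneous injection once daily for 4 days starting at 96 h post infection. Parasitemia followed on blood-smear microscopy, with inhibition measured at 24 h post treatment. Cure time taken as the minimum period to cure all mice; survival recorded at 40 days. DMSO controls included.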

Experiment [5] deals with Plasmodium yoelii. Put plainly: Antimalarial activity against Plasmodium yoelii YM infected in BALB/c mouse assessed as time duration for parasite cure at 10 mg/kg, sc administered QD for 4 days starting at 96 hrs post infection by Giemsa-staining based microscopic analysis. It is filed as functional. Summed up: as §2
In experiment [6] the test system is Plasmodium yoelii. Put plainly: Antimalarial activity against Plasmodium yoelii YM infected in BALB/c mouse assessed as mouse survival at 10 mg/kg, sc administered QD for 4 days starting at 96 hrs post infection by Giemsa-staining based microscopic analysis. It is filed as functional. The essentials:
(§3)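 Mice inoculated with 1×106 P. yoelii parasites. Subcutaneous dosing for 4 days starting 96 h post infection, given once daily or twice daily 8 h apart. Parasitemia followed on Giemsa-stained blood smears. Survival recorded at 40 days post infection; groups of n=3. DMSO-only mice served as untreated controls.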

Experiment [7] deals with Plasmodium yoelii. Briefly: Antimalarial activity against Plasmodium yoelii YM infected in BALB/c mouse assessed as parasite growth inhibition at 10 mg/kg, sc administered BID for 4 days starting at 96 hrs post infection, 8 hrs apart by Giemsa-staining based microscopic analysis. The experiment is classed as functional. The conditions noted are these: read-out: GI. Summed up: (§4)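 P. yoelii-infected mice, n=3 per group. Subcutaneous injection twice daily, 8 h apart, for 4 days starting at 96 h post infection. Growth inhibition read from blood smears at 24 h post treatment. Cure time taken as the minimum period to cure all mice in the group. DMSO controls included.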

The subject of experiment [8] is Plasmodium yoelii. Briefly: Antimalarial activity against Plasmodium yoelii YM infected in BALB/c mouse assessed as time duration for parasite cure at 10 mg/kg, sc administered BID for 4 days starting at 96 hrs post infection, 8 hrs apart by Giemsa-staining based microscopic analysis. It is filed as functional. Summed up:
as §4

The test system of experiment [9] is Plasmodium yoelii. Put plainly: Antimalarial activity against Plasmodium yoelii YM infected in BALB/c mouse assessed as mouse survival at 10 mg/kg, sc administered BID for 4 days starting at 96 hrs post infection, 8 hrs apart by Giemsa-staining based microscopic analysis. It is filed as functional. The essentials:
as §3

Experiment [10] concerns Plasmodium yoelii. Briefly: Antimalarial activity against Plasmodium yoelii YM infected in BALB/c mouse assessed as parasite growth inhibition at 30 mg/kg, sc administered BID for 4 days starting at 96 hrs post infection, 8 hrs apart by Giemsa-staining based microscopic analysis. It is filed as functional. The settings on record: read-out: GI. Summed up: as §4
Experiment [11] deals with Plasmodium yoelii. Put plainly: Antimalarial activity against Plasmodium yoelii YM infected in BALB/c mouse assessed as time duration for parasite cure at 30 mg/kg, sc administered BID for 4 days starting at 96 hrs post infection, 8 hrs apart by Giemsa-staining based microscopic analysis. It is filed as functional. The essentials: as §4
For experiment [12], the system named is Plasmodium yoelii. Briefly: Antimalarial activity against Plasmodium yoelii YM infected in BALB/c mouse assessed as mouse survival at 30 mg/kg, sc administered BID for 4 days starting at 96 hrs post infection, 8 hrs apart by Giemsa-staining based microscopic analysis. It is filed as functional. Summed up:
as §3

The subject of experiment [13] is Plasmodium yoelii. Briefly: Antimalarial activity against Plasmodium yoelii YM infected in BALB/c mouse assessed as parasite growth inhibition at 90 mg/kg, sc administered BID for 4 days starting at 96 hrs post infection, 8 hrs apart by Giemsa-staining based microscopic analysis. It is filed as functional. The settings on record: read-out: GI. Summed up:
as §4

Experiment [14] relates to Plasmodium yoelii. Briefly: Antimalarial activity against Plasmodium yoelii YM infected in BALB/c mouse assessed as time duration for parasite cure at 90 mg/kg, sc administered BID for 4 days starting at 96 hrs post infection, 8 hrs apart by Giemsa-staining based microscopic analysis. The experiment is classed as functional. The essentials: as §4
Experiment [15] concerns Plasmodium yoelii. Put plainly: Antimalarial activity against Plasmodium yoelii YM infected in BALB/c mouse assessed as mouse survival at 90 mg/kg, sc administered BID for 4 days starting at 96 hrs post infection, 8 hrs apart by Giemsa-staining based microscopic analysis. It is filed as functional. The essentials:
as §3

In experiment [16] the test system is Plasmodium yoelii. Put plainly: Antimalarial activity against Plasmodium yoelii YM infected in BALB/c mouse assessed as parasite cure level at 10 to 90 mg/kg, ip administered on days 1 post infection by Giemsa-stained microscopic analysis. It is filed as functional, organism-based. The essentials: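 Mice (groups of three) inoculated with 1×10^6 P. yoelii parasites. Single intraperitoneal dose of 10, 30 or 90 mg/kg given 24 h after inoculation. DMSO-only untreated group included. Outcome followed by blood-smear microscopy for cure, with survival scored at 40 days post infection.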

Experiment [17] relates to Plasmodium falciparum. Put plainly: Antimalarial activity against […] asexual blood stage Plasmodium falciparum 3D7 after 72 hrs by SYBR green-based fluorometric analysis. It is filed as functional. The conditions noted are these: 3D7, 72 h. The essentials:
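Mid-ring-stage cultures (~6-10 h post-invasion) at 1% parasitemia and 2% hematocrit, in triplicate. Twofold serial dilutions from a top concentration of 100 nM. Incubated 72 h at 37 °C under 5% CO2/5% O2/90% N2. Lysis buffer containing 5×SYBR Green I added, 20 min in the dark, fluorescence read at ex 485/em 538 nm. EC50 derived.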

For `CCc1nc(N)nc(N)c1-c1ccc(Cl)cc1` [PYRIMETHAMINE], the inhibition in vivo at 5 mg/kg in experiment [1] was 100%. Also, the Time in experiment [2] amounted to 30 days; in [5], 17 days; in experiment [8] it was 4 days; in [11], 4 days; in experiment [14] it was 4 days. Also, the survival at 5 mg/kg in [3] amounted to 100%. Further, the inhibition in vivo at 10 mg/kg in [4] was found to be 98.4%; in experiment [7], 100%. In addition, the survival at 10 mg/kg in [6] and in [9] was 100% throughout. Further, the inhibition in vivo at 30 mg/kg in experiment [10] came out at 100%. Besides, in [12], the survival at 30 mg/kg was found to be 100%. For the same compound, in [13], the inhibition in vivo at 90 mg/kg was determined as 100%. Further, the survival at 90 mg/kg in [15] was determined as 100%. Besides, in experiment [16], the outcome was Active.

The term EC50 denotes the concentration needed to bring the measured effect to its halfway point. Read a low EC50 as higher potency in that assay. `C[C@H]1[C@@H](O)O[C@@H]2O[C@@]3(C)CC[C@H]4[C@H](C)CC[C@@H]1[C@@]24OO3` [ARTENIMOL]: in [17], the EC50 was determined as 4.32 nM. In experiment [7], the inhibition in vivo at 10 mg/kg came to 100%. Besides, the Time in [8] came out at 15 days; in experiment [11], 4 days; in experiment [14], 4 days. The survival at 10 mg/kg in experiment [9] stood at 100%. Further, in [10], the inhibition in vivo at 30 mg/kg was determined as 100%. Also, the survival at 30 mg/kg in [12] was found to be 100%. In addition, the inhibition in vivo at 90 mg/kg in [13] is 100%. Also, the survival at 90 mg/kg in experiment [15] came out at 100%. Also, in experiment [16], the outcome was Active.
